In ChEMBL document CHEMBL5029188:
pEC50, pIC50: −log10 of the molar value.

Key:
SARS-CoV-2 = experiment: Antiviral activity against SARS CoV-2 infected in African green monkey Vero cells assessed as inhibition of viral replication incubated for 48 to 72 hrs by plaque reduction assay; format: functional, organism-based; conditions: Severe acute respiratory syndrome coronavirus 2, Vero
[1] = Inhibition of SARS CoV-2 3C like protease expressed in HEK293T cells transfected with pGlo-VRLQS incubated for 6 hrs by firefly/renilla luciferase reporter assay; format: cell-based; conditions: Severe acute respiratory syndrome coronavirus 2, HEK-293T
Procedure, shortened: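 HEK293T cells, one day old, were co-transfected with pR-SARS-CoV-2 3CLpro (3CLpro gene in a PRRSV replicon, between ORF1b and 2a) and pGlo-VRLQS (caged firefly luciferase with a VRLQS cleavage site, plus Renilla control). C145A-mutant and mock transfections served as negative controls. Next morning, serial compound dilutions were added for 6 h at 37 C. Read-out was the firefly/Renilla ratio, and EC50 came from a variable-slope fit.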

[2] = Inhibition of MERS CoV 3C like protease using FAM-SAVLQ/SG-QLX520 as substrate pretreated for 30 mins followed by substrate addition and measured after 1 hr by FRET assay; design: species or system Middle East respiratory syndrome-related coronavirus
[3] = Inhibition of SARS CoV-2 3C like protease using FAM-SAVLQ/SG-QLX520 as substrate pretreated for 1 hr followed by substrate addition and measured after 1 hr by FRET assay; design: species or system Severe acute respiratory syndrome coronavirus 2
Procedure, shortened: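 SARS-CoV-2 3CLpro was expressed from pET-28a(+). It was preincubated with serial compound dilutions at 37°C for 1 h in 20 mM HEPES pH 8, 200 mM NaCl, 0.4 mM EDTA, 60% glycerol and 6 mM DTT. IC50 came from a variable-slope fit, averaging at least two determinations.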

HEK-293T = experiment: Cytotoxicity against HEK293T cells assessed as reduction in cell viability measured after 72 hrs by CytoTox 96 nonradioactive cytotoxicity assay; format: cell-based; conditions: human
Procedure, shortened: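 HEK293T cells were exposed to compound at 1 to 100 μM for 72 h. Cytotoxicity was read with a CytoTox 96 nonradioactive kit, and CC50 was fitted with a variable-slope curve.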

## CC(C)C[C@H](NC(=O)OCc1ccccc1)C(=O)N[C@@H](C[C@@H]1CCNC1=O)C(O)S(=O)(=O)O (some centres not stated)
SARS-CoV-2
  pEC50: 6.64

## CC(C)C[C@H](NC(=O)OCc1cccc(F)c1)C(=O)N[C@H](C=O)C[C@@H]1CCNC1=O
[1]
  pEC50: 5.28
[2]
  pIC50: 7.15
[3]
  pIC50: 6.46
HEK-293T
  CC50: > 100 µM

## [2H]C([2H])(OC(=O)N[C@@H](CC(C)C)C(=O)N[C@H](C=O)C[C@@H]1CCNC1=O)c1c(F)c(F)c(F)c(F)c1F
[3]
  pIC50: 6.33

## CCCC[C@H]1CC[C@H](OC(=O)N[C@@H](CC(C)C)C(=O)N[C@H](C=O)C[C@@H]2CCNC2=O)CC1
[1]
  pEC50: 5.32
[2]
  pIC50: 6.92
[3]
  pIC50: 6.77
HEK-293T
  CC50: 55 µM

## CCCCC(OC(=O)N[C@@H](CC(C)C)C(=O)N[C@H](C=O)C[C@@H]1CCNC1=O)C1CCC(F)(F)CC1 (some centres not stated)
[3]
  pIC50: 6.72

## [2H]C([2H])(OC(=O)N[C@@H](CC(C)C)C(=O)N[C@@H](C[C@@H]1CCNC1=O)C(O)S(=O)(=O)[O-])c1c(F)c(F)c(F)c(F)c1F.[Na+] (some centres not stated)
[3]
  pIC50: 6.22

## CC(C)C[C@H](NC(=O)OC1CCC(C)(C)CC1)C(=O)N[C@H](C=O)C[C@@H]1CCNC1=O
[1]
  pEC50: 5.46
[2]
  pIC50: 6.92
[3]
  pIC50: 6.60
HEK-293T
  CC50: > 100 µM

## CC(C)C[C@H](NC(=O)OC[C@H]1CC[C@H](C(F)(F)F)CC1)C(=O)N[C@H](C=O)C[C@@H]1CCNC1=O
[3]
  pIC50: 6.60

## CC(C)C[C@H](NC(=O)OC(c1ccccc1)C1CCC(F)(F)CC1)C(=O)N[C@@H](C[C@@H]1CCNC1=O)C(O)S(=O)(=O)O (some centres not stated)
[1]
  pEC50: 5.84
[2]
  pIC50: 7.30
[3]
  pIC50: 6.77
HEK-293T
  CC50: > 100 µM
SARS-CoV-2
  pEC50: 6.15

## CC(C)C[C@H](NC(=O)OCc1ccc(F)cc1)C(=O)N[C@H](C=O)C[C@@H]1CCNC1=O
[3]
  pIC50: 6.41

## CC(C)C[C@H](NC(=O)O[C@H]1CC[C@H](c2ccccc2)CC1)C(=O)N[C@@H](C[C@@H]1CCNC1=O)C(O)S(=O)(=O)O (some centres not stated)
[3]
  pIC50: 6.64

## CC(C)C[C@H](NC(=O)OC(C)(C)C1CCC(F)(F)CC1)C(=O)N[C@@H](C[C@@H]1CCNC1=O)C(O)S(=O)(=O)O (some centres not stated)
[3]
  pIC50: 5.90

## CC(C)C[C@H](NC(=O)OC(C)C1CCC(F)(F)CC1)C(=O)N[C@@H](C[C@@H]1CCNC1=O)C(O)S(=O)(=O)O (some centres not stated)
[3]
  pIC50: 6.59

## CC(C)C[C@H](NC(=O)OC1CCC(C)(C)CC1)C(=O)N[C@@H](C[C@@H]1CCNC1=O)C(O)S(=O)(=O)O (some centres not stated)
[1]
  pEC50: 5.78
[2]
  pIC50: 6.92
[3]
  pIC50: 6.62
HEK-293T
  CC50: > 100 µM

## CC(C)C[C@H](NC(=O)OCc1c(F)c(F)c(F)c(F)c1F)C(=O)N[C@H](C=O)C[C@@H]1CCNC1=O
[1]
  pEC50: 5.49
[2]
  pIC50: 7.30
HEK-293T
  CC50: > 100 µM

## CCCC(OC(=O)N[C@@H](CC(C)C)C(=O)N[C@@H](C[C@@H]1CCNC1=O)C(O)S(=O)(=O)O)c1ccccc1 (some centres not stated)
[1]
  pEC50: 5.43
[2]
  pIC50: 6.89
[3]
  pIC50: 6.68
HEK-293T
  CC50: > 100 µM

## CCCC(OC(=O)N[C@@H](CC(C)C)C(=O)N[C@H](C=O)C[C@@H]1CCNC1=O)c1ccccc1 (some centres not stated)
[1]
  pEC50: 5.62
[2]
  pIC50: 7.10
[3]
  pIC50: 6.48
HEK-293T
  CC50: > 100 µM

## CC(C)C[C@H](NC(=O)OCc1ccccc1F)C(=O)N[C@@H](C[C@@H]1CCNC1=O)C(O)S(=O)(=O)O (some centres not stated)
[3]
  pIC50: 6.42

## CC(C)C[C@H](NC(=O)OC(Cc1ccccc1)C1CCC(F)(F)CC1)C(=O)N[C@@H](C[C@@H]1CCNC1=O)C(O)S(=O)(=O)O (some centres not stated)
[1]
  pEC50: 5.46
[2]
  pIC50: 6.85
[3]
  pIC50: 6.54
HEK-293T
  CC50: > 100 µM

## CC(C)C[C@H](NC(=O)O[C@H]1CC[C@H](C(C)C)CC1)C(=O)N[C@@H](C[C@@H]1CCNC1=O)C(O)S(=O)(=O)O (some centres not stated)
[3]
  pIC50: 6.62

## [2H]C([2H])(OC(=O)N[C@@H](CC(C)C)C(=O)N[C@@H](C[C@@H]1CCNC1=O)C(O)S(=O)(=O)[O-])[C@H]1CC[C@H](CCC)CC1.[Na+] (some centres not stated)
[3]
  pIC50: 6.48

## CC(C)C[C@H](NC(=O)OC(Cc1ccccc1)c1ccccc1)C(=O)N[C@H](C=O)C[C@@H]1CCNC1=O (some centres not stated)
[3]
  pIC50: 6.30

## [2H]C([2H])(OC(=O)N[C@@H](CC(C)C)C(=O)N[C@H](C=O)C[C@@H]1CCNC1=O)[C@H]1CC[C@H](CCC)CC1
[3]
  pIC50: 6.48

## CC(C)C[C@H](NC(=O)OC[C@H]1CC[C@@H](C(F)(F)F)CC1)C(=O)N[C@@H](C[C@@H]1CCNC1=O)C(O)S(=O)(=O)O (some centres not stated)
[3]
  pIC50: 6.70

## CC(C)C[C@H](NC(=O)OCc1ccc(F)cc1)C(=O)N[C@@H](C[C@@H]1CCNC1=O)C(O)S(=O)(=O)O (some centres not stated)
[3]
  pIC50: 6.40

## CC(C)C[C@H](NC(=O)OCC1CCC(F)(F)CC1)C(=O)N[C@H](C=O)C[C@@H]1CCNC1=O
[2]
  pIC50: 7.10

## CC(C)C[C@H](NC(=O)O[C@H]1CC[C@H](C(C)C)CC1)C(=O)N[C@H](C=O)C[C@@H]1CCNC1=O
[3]
  pIC50: 6.62

## CC(C)C[C@H](NC(=O)OCc1ccccc1F)C(=O)N[C@H](C=O)C[C@@H]1CCNC1=O
[3]
  pIC50: 6.47

## [2H]C([2H])(OC(=O)N[C@@H](CC(C)C)C(=O)N[C@@H](C[C@@H]1CCNC1=O)C(O)S(=O)(=O)[O-])C1CCC(F)(F)CC1.[Na+] (some centres not stated)
[3]
  pIC50: 6.68

## CC(C)C[C@H](NC(=O)O[C@H]1CC[C@H](c2ccccc2)CC1)C(=O)N[C@H](C=O)C[C@@H]1CCNC1=O
[3]
  pIC50: 6.66

## CC(C)C[C@H](NC(=O)OCC1CCC(F)(F)CC1)C(=O)N[C@@H](C[C@@H]1CCNC1=O)C(O)S(=O)(=O)O (some centres not stated)
[2]
  pIC50: 7.00

## CCC[C@H]1CC[C@H](COC(=O)N[C@@H](CC(C)C)C(=O)N[C@@H](C[C@@H]2CCNC2=O)C(O)S(=O)(=O)O)CC1 (some centres not stated)
[1]
  pEC50: 5.35
[2]
  pIC50: 6.96
[3]
  pIC50: 6.70
HEK-293T
  CC50: 44 µM

## CC(C)C[C@H](NC(=O)OC[C@H]1CC[C@H](C(F)(F)F)CC1)C(=O)N[C@@H](C[C@@H]1CCNC1=O)C(O)S(=O)(=O)O (some centres not stated)
[3]
  pIC50: 6.72

## CC(C)C[C@H](NC(=O)OC(c1ccccc1)C1CCC(F)(F)CC1)C(=O)N[C@H](C=O)C[C@@H]1CCNC1=O (some centres not stated)
[1]
  pEC50: 5.99
[2]
  pIC50: 7.40
[3]
  pIC50: 6.89
HEK-293T
  CC50: > 100 µM

## CCCCC(OC(=O)N[C@@H](CC(C)C)C(=O)N[C@@H](C[C@@H]1CCNC1=O)C(O)S(=O)(=O)O)C1CCC(F)(F)CC1 (some centres not stated)
[3]
  pIC50: 6.57

## CCC[C@H]1CC[C@H](OC(=O)N[C@@H](CC(C)C)C(=O)N[C@@H](C[C@@H]2CCNC2=O)C(O)S(=O)(=O)O)CC1 (some centres not stated)
[3]
  pIC50: 6.72

## [2H]C([2H])(OC(=O)N[C@@H](CC(C)C)C(=O)N[C@@H](C[C@@H]1CCNC1=O)C(O)S(=O)(=O)[O-])c1ccc(F)cc1.[Na+] (some centres not stated)
[3]
  pIC50: 6.49

## CC(C)C[C@H](NC(=O)OC[C@H]1CC[C@@H](C(F)(F)F)CC1)C(=O)N[C@H](C=O)C[C@@H]1CCNC1=O
[3]
  pIC50: 6.64

## CC(C)C[C@H](NC(=O)OC(C)(C)C1CCC(F)(F)CC1)C(=O)N[C@H](C=O)C[C@@H]1CCNC1=O
[3]
  pIC50: 5.92

## [2H]C([2H])(OC(=O)N[C@@H](CC(C)C)C(=O)N[C@H](C=O)C[C@@H]1CCNC1=O)c1ccc(F)cc1
[3]
  pIC50: 6.41

## CC(C)C[C@H](NC(=O)OCc1cccc(F)c1)C(=O)N[C@@H](C[C@@H]1CCNC1=O)C(O)S(=O)(=O)O (some centres not stated)
[1]
  pEC50: 5.47
[2]
  pIC50: 7.15
[3]
  pIC50: 6.44
HEK-293T
  CC50: > 100 µM

## CC(C)C[C@H](NC(=O)OC(Cc1ccccc1)C1CCC(F)(F)CC1)C(=O)N[C@H](C=O)C[C@@H]1CCNC1=O (some centres not stated)
[1]
  pEC50: 5.53
[2]
  pIC50: 7.00
[3]
  pIC50: 6.51
HEK-293T
  CC50: > 100 µM

## CC(C)C[C@H](NC(=O)OC(Cc1ccccc1)c1ccccc1)C(=O)N[C@@H](C[C@@H]1CCNC1=O)C(O)S(=O)(=O)O (some centres not stated)
[3]
  pIC50: 6.51

## CC(C)C[C@H](NC(=O)OCc1c(F)c(F)c(F)c(F)c1F)C(=O)N[C@@H](C[C@@H]1CCNC1=O)C(O)S(=O)(=O)O (some centres not stated)
[1]
  pEC50: 5.32
[2]
  pIC50: 7.10
HEK-293T
  CC50: > 100 µM

## CCCC[C@H]1CC[C@H](OC(=O)N[C@@H](CC(C)C)C(=O)N[C@@H](C[C@@H]2CCNC2=O)C(O)S(=O)(=O)O)CC1 (some centres not stated)
[1]
  pEC50: 5.37
[2]
  pIC50: 6.82
HEK-293T
  CC50: 58 µM
SARS-CoV-2
  pEC50: 6.07

## CC(C)C[C@H](NC(=O)OC(C)C1CCC(F)(F)CC1)C(=O)N[C@H](C=O)C[C@@H]1CCNC1=O (some centres not stated)
[3]
  pIC50: 6.59

## CCC[C@H]1CC[C@H](OC(=O)N[C@@H](CC(C)C)C(=O)N[C@H](C=O)C[C@@H]2CCNC2=O)CC1
[3]
  pIC50: 6.60
